The text below walks through data of ChEMBL document CHEMBL3124838, “Discovery of 6-aryl-azabenzimidazoles that inhibit the TBK1/IKK-ε kinases” (Bioorg Med Chem Lett, 2014).

The structures appear in SMILES notation.

One may read the IC50 as the point on the concentration scale where inhibition reaches its midpoint.

In one assay the target is T1, Phosphatidylinositol 3-kinase C2 domain-containing subunit gamma (Homo sapiens) (UniProt O75747).
T1 sequence (whole entry): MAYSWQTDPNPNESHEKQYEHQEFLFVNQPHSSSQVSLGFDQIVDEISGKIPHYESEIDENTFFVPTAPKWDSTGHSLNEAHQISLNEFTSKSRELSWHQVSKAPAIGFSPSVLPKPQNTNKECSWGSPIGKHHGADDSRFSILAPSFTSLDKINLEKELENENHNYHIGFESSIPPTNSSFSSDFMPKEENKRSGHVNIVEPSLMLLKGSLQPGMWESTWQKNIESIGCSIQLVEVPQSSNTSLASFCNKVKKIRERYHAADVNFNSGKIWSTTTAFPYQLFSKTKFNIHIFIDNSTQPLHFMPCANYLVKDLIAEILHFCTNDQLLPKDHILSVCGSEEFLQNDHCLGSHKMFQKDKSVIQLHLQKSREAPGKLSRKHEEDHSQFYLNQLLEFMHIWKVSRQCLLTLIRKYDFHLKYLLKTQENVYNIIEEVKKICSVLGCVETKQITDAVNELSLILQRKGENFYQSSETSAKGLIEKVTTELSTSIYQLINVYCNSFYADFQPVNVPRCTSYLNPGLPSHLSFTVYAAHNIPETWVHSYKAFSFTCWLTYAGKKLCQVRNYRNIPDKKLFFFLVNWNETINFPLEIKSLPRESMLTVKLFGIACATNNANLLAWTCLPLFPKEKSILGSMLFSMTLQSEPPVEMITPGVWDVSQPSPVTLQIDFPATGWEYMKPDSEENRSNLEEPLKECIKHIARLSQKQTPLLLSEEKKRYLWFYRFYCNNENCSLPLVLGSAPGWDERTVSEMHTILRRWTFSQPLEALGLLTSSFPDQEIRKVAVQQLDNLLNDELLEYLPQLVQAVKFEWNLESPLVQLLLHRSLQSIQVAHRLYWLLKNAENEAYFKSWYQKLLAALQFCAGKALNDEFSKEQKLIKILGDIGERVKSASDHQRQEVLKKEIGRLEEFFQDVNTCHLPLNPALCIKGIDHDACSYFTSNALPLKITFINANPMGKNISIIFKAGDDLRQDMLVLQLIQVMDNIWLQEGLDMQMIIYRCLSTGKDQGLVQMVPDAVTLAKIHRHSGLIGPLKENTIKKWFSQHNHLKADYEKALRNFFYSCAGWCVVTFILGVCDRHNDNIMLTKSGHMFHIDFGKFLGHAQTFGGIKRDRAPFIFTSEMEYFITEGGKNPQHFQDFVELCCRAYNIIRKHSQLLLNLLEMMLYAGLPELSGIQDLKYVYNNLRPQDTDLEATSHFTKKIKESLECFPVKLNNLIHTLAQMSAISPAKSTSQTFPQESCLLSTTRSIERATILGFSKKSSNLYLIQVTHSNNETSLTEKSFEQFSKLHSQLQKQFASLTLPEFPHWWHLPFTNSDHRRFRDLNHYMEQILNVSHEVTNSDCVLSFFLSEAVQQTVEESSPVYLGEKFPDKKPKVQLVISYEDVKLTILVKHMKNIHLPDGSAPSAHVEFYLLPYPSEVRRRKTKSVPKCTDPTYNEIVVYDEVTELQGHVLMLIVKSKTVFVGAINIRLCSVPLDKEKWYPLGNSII
Kind of assay: Inhibition of human PI3KC2gamma assessed as residual activity at 1 uM relative to control.
With `COc1ccc(-c2nc3cc(-c4csc(C(=O)NCCC(C)C)c4)cnc3[nH]2)cc1`, the Activity was 94%.
On the same count and under the same terms, then `COc1ccc(-c2nc3cc(-c4csc(C(=O)NCC(C)(C)C)c4)cnc3[nH]2)cc1`, with 94%.
With `COc1ccc(-c2nc3cc(-c4csc(C(=O)NCC(C)C)c4)cnc3[nH]2)cc1`, the Activity came to 92%.

The target in another assay is 3-phosphoinositide-dependent protein kinase 1 (Homo sapiens) (UniProt O15530). Kind of assay: Inhibition of human PDK1 assessed as residual activity at 1 uM relative to control.
Chain of 3-phosphoinositide-dependent protein kinase 1 (Homo sapiens) (O15530 whole entry, looked up): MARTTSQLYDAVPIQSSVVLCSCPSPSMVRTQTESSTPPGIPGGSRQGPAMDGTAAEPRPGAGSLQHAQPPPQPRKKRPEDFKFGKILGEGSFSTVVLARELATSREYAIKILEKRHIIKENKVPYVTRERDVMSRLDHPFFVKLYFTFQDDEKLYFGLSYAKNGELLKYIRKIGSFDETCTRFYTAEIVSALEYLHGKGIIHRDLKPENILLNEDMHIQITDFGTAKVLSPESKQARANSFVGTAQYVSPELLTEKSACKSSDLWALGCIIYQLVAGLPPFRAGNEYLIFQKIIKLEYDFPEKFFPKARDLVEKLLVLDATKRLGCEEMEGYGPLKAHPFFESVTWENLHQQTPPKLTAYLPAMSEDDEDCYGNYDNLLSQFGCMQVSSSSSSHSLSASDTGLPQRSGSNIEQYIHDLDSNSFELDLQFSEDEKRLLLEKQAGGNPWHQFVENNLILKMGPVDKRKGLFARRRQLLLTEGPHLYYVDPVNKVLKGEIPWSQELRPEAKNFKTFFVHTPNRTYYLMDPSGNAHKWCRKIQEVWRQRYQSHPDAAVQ
On to `COc1ccc(-c2nc3cc(-c4csc(C(=O)NCCC(C)C)c4)cnc3[nH]2)cc1`, for which the Activity came to 80%.
The same measure, in the same setting: the figure for `COc1ccc(-c2nc3cc(-c4csc(C(=O)NCC(C)(C)C)c4)cnc3[nH]2)cc1` is 85%; for `COc1ccc(-c2nc3cc(-c4csc(C(=O)NCC(C)C)c4)cnc3[nH]2)cc1` it is 91%.

The target of the next assay is Serine/threonine-protein kinase mTOR (Homo sapiens) (UniProt P42345). Kind of assay: Inhibition of human mTOR assessed as residual activity at 1 uM relative to control.
As to `COc1ccc(-c2nc3cc(-c4csc(C(=O)NCCC(C)C)c4)cnc3[nH]2)cc1`, the Activity was 110%.
On to `COc1ccc(-c2nc3cc(-c4csc(C(=O)NCC(C)(C)C)c4)cnc3[nH]2)cc1`, for which the Activity worked out at 102%.
For the molecule `COc1ccc(-c2nc3cc(-c4csc(C(=O)NCC(C)C)c4)cnc3[nH]2)cc1`, the Activity came out at 104%.

A further assay addresses T2, Inhibitor of nuclear factor kappa-B kinase subunit epsilon (Homo sapiens, UniProt Q14164).
T2 sequence (Q14164 whole entry): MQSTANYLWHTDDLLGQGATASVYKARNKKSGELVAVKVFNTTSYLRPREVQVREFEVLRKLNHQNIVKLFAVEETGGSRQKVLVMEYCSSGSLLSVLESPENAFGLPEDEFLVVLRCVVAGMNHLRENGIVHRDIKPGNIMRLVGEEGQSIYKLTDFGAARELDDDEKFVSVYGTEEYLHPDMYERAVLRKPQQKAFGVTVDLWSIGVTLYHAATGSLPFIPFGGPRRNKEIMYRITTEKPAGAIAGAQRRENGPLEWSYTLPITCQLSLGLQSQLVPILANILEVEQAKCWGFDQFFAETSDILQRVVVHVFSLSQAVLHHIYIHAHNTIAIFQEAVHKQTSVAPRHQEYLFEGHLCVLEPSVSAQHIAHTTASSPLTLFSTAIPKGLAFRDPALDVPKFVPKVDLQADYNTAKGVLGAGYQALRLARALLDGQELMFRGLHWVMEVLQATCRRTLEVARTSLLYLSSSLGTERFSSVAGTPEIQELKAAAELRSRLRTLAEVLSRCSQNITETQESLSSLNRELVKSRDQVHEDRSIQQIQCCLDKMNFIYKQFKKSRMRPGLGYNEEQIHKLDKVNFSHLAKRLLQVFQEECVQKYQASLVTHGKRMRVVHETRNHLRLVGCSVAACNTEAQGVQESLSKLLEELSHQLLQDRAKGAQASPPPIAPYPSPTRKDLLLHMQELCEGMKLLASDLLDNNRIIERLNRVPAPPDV
Kind of assay: Inhibition of IKK-epsilon (unknown origin) using 5FAM-AKELDQGSLCTpSFVGTLQ-NH2 as substrate by microfluidic mobility shift assay. Put shortly: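 Recombinant IKK-ε (4 nM) in HEPES buffer with 1.5 µM 5FAM-labelled peptide substrate, ATP at its K_M, and 10 mM MgCl2. The 10-point titration used half-log serial dilutions. Reactions ran at room temperature for a set time, were quenched with EDTA-containing HEPES, and were read by microfluidic mobility shift. Percent inhibition came from the ratio of phosphorylated to total peptide.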
Turning to `COc1ccc(-c2nc3cc(-c4csc(C(=O)NCCC(C)C)c4)cnc3[nH]2)cc1`, the IC50 was found to be 1750 nM.
Consider `COc1ccc(-c2nc3cc(-c4csc(C(=O)NCC(C)(C)C)c4)cnc3[nH]2)cc1`, for which the 50% inhibitory concentration (IC50) came out at 497 nM.
With `COc1ccc(-c2nc3cc(-c4csc(C(=O)NCC(C)C)c4)cnc3[nH]2)cc1`, the IC50 was 273 nM.

The target of a further assay is Dual specificity mitogen-activated protein kinase kinase 1 (Homo sapiens) (UniProt Q02750). Kind of assay: Inhibition of human MEK1 assessed as residual activity at 1 uM relative to control.
Chain of Dual specificity mitogen-activated protein kinase kinase 1 (Homo sapiens) (Q02750 whole entry): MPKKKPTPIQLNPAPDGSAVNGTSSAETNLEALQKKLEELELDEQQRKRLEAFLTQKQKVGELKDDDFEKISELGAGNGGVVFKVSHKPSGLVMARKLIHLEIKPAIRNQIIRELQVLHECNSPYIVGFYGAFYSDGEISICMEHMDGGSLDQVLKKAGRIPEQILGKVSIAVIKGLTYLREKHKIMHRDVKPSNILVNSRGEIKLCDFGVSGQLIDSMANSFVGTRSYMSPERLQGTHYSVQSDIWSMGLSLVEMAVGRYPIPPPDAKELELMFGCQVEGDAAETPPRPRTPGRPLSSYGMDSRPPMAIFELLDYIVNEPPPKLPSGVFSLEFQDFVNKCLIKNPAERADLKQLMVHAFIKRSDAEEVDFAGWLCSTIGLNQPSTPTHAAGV
Consider `COc1ccc(-c2nc3cc(-c4csc(C(=O)NCCC(C)C)c4)cnc3[nH]2)cc1`, for which the Activity was determined as 90%.
Same read-out and setting: then `COc1ccc(-c2nc3cc(-c4csc(C(=O)NCC(C)(C)C)c4)cnc3[nH]2)cc1`, with 89%.
On to `COc1ccc(-c2nc3cc(-c4csc(C(=O)NCC(C)C)c4)cnc3[nH]2)cc1`, for which the Activity was found to be 86%.

In another assay the target is Tyrosine-protein kinase Lck (Homo sapiens) (UniProt P06239). Kind of assay: Inhibition of human LCK assessed as residual activity at 1 uM relative to control.
Chain of Tyrosine-protein kinase Lck (Homo sapiens) (P06239 2-509 limits assumed): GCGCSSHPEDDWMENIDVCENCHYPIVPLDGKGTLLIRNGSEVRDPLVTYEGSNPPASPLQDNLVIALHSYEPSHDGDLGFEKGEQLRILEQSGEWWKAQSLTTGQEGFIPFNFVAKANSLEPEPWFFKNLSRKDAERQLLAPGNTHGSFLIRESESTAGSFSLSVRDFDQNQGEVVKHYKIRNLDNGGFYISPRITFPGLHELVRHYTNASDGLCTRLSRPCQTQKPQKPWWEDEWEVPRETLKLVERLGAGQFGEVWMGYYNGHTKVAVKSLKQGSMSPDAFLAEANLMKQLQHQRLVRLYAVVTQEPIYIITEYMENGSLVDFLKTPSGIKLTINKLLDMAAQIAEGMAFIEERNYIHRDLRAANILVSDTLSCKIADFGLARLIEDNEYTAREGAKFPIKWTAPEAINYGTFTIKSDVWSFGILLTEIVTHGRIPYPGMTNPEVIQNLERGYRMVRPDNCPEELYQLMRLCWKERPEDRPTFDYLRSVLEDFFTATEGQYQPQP
For `COc1ccc(-c2nc3cc(-c4csc(C(=O)NCCC(C)C)c4)cnc3[nH]2)cc1`, the Activity is 31%.
Still for that read-out and setting: then `COc1ccc(-c2nc3cc(-c4csc(C(=O)NCC(C)(C)C)c4)cnc3[nH]2)cc1`, with 64%; and `COc1ccc(-c2nc3cc(-c4csc(C(=O)NCC(C)C)c4)cnc3[nH]2)cc1`, with 44%.

The target in the next assay is Tyrosine-protein kinase BTK (Homo sapiens) (UniProt Q06187). Kind of assay: Inhibition of human BTK assessed as residual activity at 1 uM relative to control.
Chain of Tyrosine-protein kinase BTK (Homo sapiens) (Q06187 whole entry): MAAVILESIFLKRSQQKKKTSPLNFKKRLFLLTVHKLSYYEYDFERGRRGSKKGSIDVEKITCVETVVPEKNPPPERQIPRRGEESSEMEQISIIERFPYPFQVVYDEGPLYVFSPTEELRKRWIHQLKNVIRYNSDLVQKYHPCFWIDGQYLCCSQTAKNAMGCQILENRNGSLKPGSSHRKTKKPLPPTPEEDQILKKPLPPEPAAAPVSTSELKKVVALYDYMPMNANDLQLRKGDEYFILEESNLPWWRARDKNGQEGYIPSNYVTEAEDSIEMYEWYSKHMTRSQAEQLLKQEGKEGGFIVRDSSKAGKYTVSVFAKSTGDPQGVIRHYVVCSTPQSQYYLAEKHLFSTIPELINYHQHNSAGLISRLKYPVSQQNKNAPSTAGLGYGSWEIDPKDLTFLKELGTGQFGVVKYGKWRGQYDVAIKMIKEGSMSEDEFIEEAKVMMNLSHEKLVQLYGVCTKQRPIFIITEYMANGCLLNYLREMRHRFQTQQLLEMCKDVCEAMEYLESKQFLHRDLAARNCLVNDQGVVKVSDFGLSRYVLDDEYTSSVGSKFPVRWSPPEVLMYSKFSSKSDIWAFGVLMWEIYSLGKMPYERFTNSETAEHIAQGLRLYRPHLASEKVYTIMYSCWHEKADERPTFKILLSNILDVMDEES
`COc1ccc(-c2nc3cc(-c4csc(C(=O)NCCC(C)C)c4)cnc3[nH]2)cc1`: the Activity worked out at 93%.
On the same count and under the same terms, then `COc1ccc(-c2nc3cc(-c4csc(C(=O)NCC(C)(C)C)c4)cnc3[nH]2)cc1`, with 100%.
For `COc1ccc(-c2nc3cc(-c4csc(C(=O)NCC(C)C)c4)cnc3[nH]2)cc1`, the Activity worked out at 112%.

The next assay has as its target Cyclin-dependent kinase 2 (Homo sapiens, UniProt P24941). Kind of assay: Inhibition of CDK2 (unknown origin).
With `COc1ccc(-c2nc3cc(-c4csc(C(=O)NCCC(C)C)c4)cnc3[nH]2)cc1`, the IC50 is more than 30000 nM.
Molecule `COc1ccc(-c2nc3cc(-c4csc(C(=O)NCC(C)(C)C)c4)cnc3[nH]2)cc1` gave an IC50 of more than 30000 nM.
In turn, `COc1ccc(-c2nc3cc(-c4csc(C(=O)NCC(C)C)c4)cnc3[nH]2)cc1` had an IC50 of more than 30000 nM.

For another assay, the target named is Serine/threonine-protein kinase MARK1 (Homo sapiens) (UniProt Q9P0L2). Kind of assay: Inhibition of human MARK1 assessed as residual activity at 1 uM relative to control.
Chain of Serine/threonine-protein kinase MARK1 (Homo sapiens) (Q9P0L2 whole entry, looked up): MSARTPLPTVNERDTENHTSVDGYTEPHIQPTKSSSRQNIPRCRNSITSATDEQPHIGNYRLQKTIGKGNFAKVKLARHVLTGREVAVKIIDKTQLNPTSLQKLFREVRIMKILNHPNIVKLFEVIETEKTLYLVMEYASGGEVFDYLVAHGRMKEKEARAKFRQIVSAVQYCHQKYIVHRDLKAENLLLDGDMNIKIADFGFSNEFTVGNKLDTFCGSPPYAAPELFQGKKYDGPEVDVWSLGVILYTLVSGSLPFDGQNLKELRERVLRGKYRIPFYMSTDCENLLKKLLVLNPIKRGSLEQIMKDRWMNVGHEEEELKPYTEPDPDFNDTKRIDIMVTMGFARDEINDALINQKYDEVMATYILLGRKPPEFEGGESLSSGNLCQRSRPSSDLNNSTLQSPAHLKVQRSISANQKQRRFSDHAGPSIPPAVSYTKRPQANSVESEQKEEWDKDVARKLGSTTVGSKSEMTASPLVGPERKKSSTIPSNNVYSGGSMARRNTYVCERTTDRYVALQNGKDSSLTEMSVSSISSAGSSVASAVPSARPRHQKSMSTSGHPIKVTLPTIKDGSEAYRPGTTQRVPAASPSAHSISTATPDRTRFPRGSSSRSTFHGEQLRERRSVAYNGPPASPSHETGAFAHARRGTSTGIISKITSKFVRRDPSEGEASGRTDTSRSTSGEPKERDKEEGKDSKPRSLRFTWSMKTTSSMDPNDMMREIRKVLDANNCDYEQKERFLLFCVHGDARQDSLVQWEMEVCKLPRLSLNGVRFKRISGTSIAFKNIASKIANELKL
With `COc1ccc(-c2nc3cc(-c4csc(C(=O)NCCC(C)C)c4)cnc3[nH]2)cc1`, the Activity is 61%.
Same read-out and setting: then `COc1ccc(-c2nc3cc(-c4csc(C(=O)NCC(C)(C)C)c4)cnc3[nH]2)cc1`, with 58%; and `COc1ccc(-c2nc3cc(-c4csc(C(=O)NCC(C)C)c4)cnc3[nH]2)cc1`, with 48%.
